Experimental data from PMC5569645 (ACS Chemical Biology, 2017).
Entries after “also recorded” stand apart in the source; their conditions may differ.

Key:
purified WT NOD2 [1] = target: T1, purified WT NOD2 (Homo sapiens, UniProt Q9HC29); experiment: Backscattering interferometry; type: binding
Outline: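 Purified Flag-tagged human WT NOD2 from baculovirus/insect cells, stored at 4 °C and used within 3 days, at a fixed 10 nM in PBS pH 6.5. Increasing ligand, incubated 40 min at RT in the dark, then read by BSI on a passivated microfluidic chip at 25 °C. Phase change plotted against concentration; purified NOD1 signal under identical conditions subtracted. Single-site fit; run in triplicate, Kd reported as a range.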

purified WT NOD2 [2] = target: T1, purified WT NOD2; experiment: SPR binding assay, surface-tethered ligands and purified WT NOD2
Outline: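 Amine-functionalized peptidoglycan derivatives coupled in separate lanes to carboxylic acid-terminated thioalkane self-assembled monolayers on gold. Purified Flag-tagged human WT NOD2 (insect-cell expressed, used within 3 days) flowed over at pH 6.5. Apparent dissociation constants taken from the adsorption isotherm, not a true KD.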

[3] = target: NOD2 in native membrane vesicles (Homo sapiens, UniProt Q9HC29); type: binding; details: for relative binding strength / binding to NOD2 in the native-membrane environment (in words): BSI; for relative binding strength: NOD2 in native membrane vesicles; for binding to NOD2 in the native-membrane environment (in words): native-membrane vesicles; for BSI signal on titration after preincubation with excess ligand 2: competition binding, membrane vesicles preincubated with ligand 2 (10 μM)
Sequence of NOD2 in native membrane vesicles (Q9HC29 whole entry): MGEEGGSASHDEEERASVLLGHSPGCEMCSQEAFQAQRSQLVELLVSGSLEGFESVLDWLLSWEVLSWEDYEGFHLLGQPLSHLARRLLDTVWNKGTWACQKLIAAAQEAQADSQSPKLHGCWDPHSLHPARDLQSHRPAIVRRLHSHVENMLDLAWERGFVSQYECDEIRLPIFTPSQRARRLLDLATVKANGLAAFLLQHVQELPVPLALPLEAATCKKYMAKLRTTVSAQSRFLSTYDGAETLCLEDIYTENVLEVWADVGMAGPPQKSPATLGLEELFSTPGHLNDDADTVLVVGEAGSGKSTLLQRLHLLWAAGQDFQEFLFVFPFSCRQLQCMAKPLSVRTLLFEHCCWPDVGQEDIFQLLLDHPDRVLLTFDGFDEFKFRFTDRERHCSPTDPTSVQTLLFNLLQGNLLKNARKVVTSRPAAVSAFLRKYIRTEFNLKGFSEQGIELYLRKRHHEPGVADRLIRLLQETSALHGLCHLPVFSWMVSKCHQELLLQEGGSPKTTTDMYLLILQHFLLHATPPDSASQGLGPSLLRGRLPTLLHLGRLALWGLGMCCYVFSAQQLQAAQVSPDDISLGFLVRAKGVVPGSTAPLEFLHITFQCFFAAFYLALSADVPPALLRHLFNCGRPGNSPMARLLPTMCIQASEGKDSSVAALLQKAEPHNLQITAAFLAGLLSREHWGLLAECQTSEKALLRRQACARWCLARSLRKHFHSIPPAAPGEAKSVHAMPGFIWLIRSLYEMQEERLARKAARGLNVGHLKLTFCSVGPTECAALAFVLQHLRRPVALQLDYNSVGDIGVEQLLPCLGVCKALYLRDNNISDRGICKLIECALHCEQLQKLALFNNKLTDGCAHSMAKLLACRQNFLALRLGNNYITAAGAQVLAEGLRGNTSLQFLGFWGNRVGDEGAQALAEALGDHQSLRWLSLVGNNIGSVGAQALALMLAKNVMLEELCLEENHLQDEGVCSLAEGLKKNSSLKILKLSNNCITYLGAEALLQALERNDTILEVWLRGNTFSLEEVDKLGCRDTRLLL
Outline: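 Vesicles: about 1 × 10^8 HEK293T-Nod2Myc/tet-op cells in ice-cold HBSS with EDTA-free protease inhibitors, probe-sonicated to clarity, passed through a 220 nm filter (2 h, 6000g, 4 °C). Filtrate stored at 4 °C up to 4 days. Checked by DLS, FM1-43FX lipid stain and Western blot. Fixed vesicle amount plus ligand titration, 40 min dark, RT. BSI chip at 25 °C. Referenced to NOD2-negative HEK293T vesicles; single-site Langmuir fit. Competition: 10 μM excess ligand preincubation, then titration.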

T1 sequence (Q9HC29 whole entry): as above

| Kd (purified WT NOD2 [1]) [µM] | Kd (purified WT NOD2 [2]) [µM] | Kd [3] [µM] | relative binding strength [3] | BSI signal on titration after preincubation with excess ligand 2 [3] | SMILES | binding to NOD2 in the native-membrane environment (in words) [3] |
| --- | --- | --- | --- | --- | --- | --- |
| 0.008 to 0.02 | 0.016 to 0.03 | 0.003 to 0.03 | strong |  | COC(=O)[C@H](C)NC(=O)[C@@H](C)O[C@H]1[C@H](O)[C@@H](CN)O[C@H](O)[C@@H]1NC(C)=O [ligand 19] | bind with high affinity; also recorded: strongly bound |
| 0.015 to 0.03 | 0.024 to 0.036 |  | strong |  | CC(=O)N[C@@H]1[C@@H](O[C@H](C)C(=O)N[C@@H](C)C(=O)O)[C@H](O)[C@@H](CN)O[C@@H]1O [ligand 18] | indications of binding but unusual curves |
|  |  |  |  |  | N[C@H](CCC(=O)N[C@H](CCC[C@H](N)C(=O)O)C(=O)O)C(=O)O [iE-DAP, reference compound] | did not bind |
| 0.002 to 0.01 | 0.012 to 0.024 | 0.05 to 0.2 | weak | no BSI signal | COC(=O)[C@@H](C)O[C@H]1[C@H](O)[C@@H](CN)O[C@H](O)[C@@H]1NC(C)=O [ligand 20] | bind with weak affinity; also recorded: weakly bound |
|  |  |  |  |  | COC(=O)[C@@H](C)O[C@H]1[C@H](O)[C@@H](CO)OC(O)[C@@H]1NC(C)=O (some centres unmarked) [ligand 23, N-acetyl muramyl methyl ester] | bound with similar high affinity |
|  |  |  |  |  | CC(=O)N[C@H]1C(O)O[C@H](CO)[C@@H](O)[C@@H]1O[C@H](C)C(=O)O (some centres unmarked) [N-acetyl-muramic acid, reference compound] | did not bind; also recorded: does not bind or activate |
| 0.001 to 0.006 | 0.01 to 0.018 | 0.003 to 0.03 | strong |  | CC(=O)N[C@@H]1[C@@H](O[C@H](C)C(=O)N[C@@H](C)C(=O)N[C@@H](CCC(=O)O)C(N)=O)[C@H](O)[C@@H](CN)O[C@@H]1O [ligand 3, 6-amino-MDP-(LL)] | bind with high affinity |
| 0.002 to 0.01 | 0.004 to 0.01 | 0.003 to 0.03 | strong | no BSI signal | CC(=O)N[C@@H]1[C@@H](O[C@H](C)C(=O)N[C@@H](C)C(=O)N[C@H](CCC(=O)O)C(N)=O)[C@H](O)[C@@H](CN)O[C@@H]1O [ligand 2, 6-amino-MDP-(LD)] | bind with high affinity |
